ChEMBL document CHEMBL1152770, “Inhibitors of hepatitis C virus polymerase: synthesis and biological characterization of unsymmetrical dialkyl-hydroxynaphthalenoyl-benzothiadiazines” (J Med Chem, 2009)

Columns and labels:
[1] = Drug level in rat liver at 5 mg/kg, po after 6 hrs; type: ADME, organism-based; set-up: dose 5 mg/kg, route oral; settings: read-out: Drug uptake
In short: (§1)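 Rats dosed orally at 5 mg/kg, four groups, sacrificed at 6 and 12 h. Plasma and liver homogenate extracted by acetonitrile protein precipitation with internal standard and quantified by LC-MS (negative-ion MRM). Liver/plasma ratio taken from the two concentrations.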

[2] = Drug level in rat liver at 5 mg/kg, po after 12 hrs; type: ADME, organism-based; set-up: dose 5 mg/kg, route oral; settings: read-out: Drug uptake; in short: as §1
[3] = Ratio of drug level in liver to plasma in rat at 5 mg/kg, po after 6 hrs; type: ADME, organism-based; set-up: dose 5 mg/kg, route oral; in short: as §1
[4] = Plasma concentration in rat at 5 mg/kg, po after 6 hrs; type: ADME, organism-based; set-up: dose 5 mg/kg, route oral
In short: (§2)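 Vehicle DMSO:PEG400 (10:90, v/v). Dosing at 5 mg/kg in rat and monkey; dog 5 mg/kg or 2.5 mg/kg. Protein precipitation with acetonitrile, then LC-MS/MS in negative-ion MRM (m/z 516.2→437.0) against spiked standards with internal standard.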

[5] = Ratio of drug level in liver to plasma in rat at 5 mg/kg, po after 12 hrs; type: ADME, organism-based; set-up: dose 5 mg/kg, route oral; in short: as §1
[6] = Plasma concentration in rat at 5 mg/kg, po after 12 hrs; type: ADME, organism-based; set-up: dose 5 mg/kg, route oral; in short: as §2
[7] = Inhibition of HCV isolate H77 NS5B polymerase after 3 hrs by scintillation counting
[8] = Inhibition of HCV isolate BK NS5B polymerase after 3 hrs by scintillation counting
[9] = n-Octanol-phosphate buffer distribution coefficient, log D at pH 7.4; type: physicochemical
In short: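 Compound was dissolved in n-octanol and mixed with 50 mM phosphate buffer, isotonic with NaCl, pH 7.4. The mixture was tumbled at 25 °C, 25 rpm, for 2-3 days, then centrifuged to split the phases. Each phase was assayed by reverse-phase HPLC (UV 262 nm) against a linear standard curve. D is the octanol/buffer concentration ratio.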

[10] = Aqueous solubility in 50 mM phosphate buffer at pH 7.4; type: physicochemical
In short: (§3)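 Equilibrium solubility in PEG 400, in 50 mM citrate buffer pH 4 or in 50 mM phosphate buffer pH 7.4. Buffers brought to ionic strength 0.155 M with NaCl. Vials rotated at 25 °C for 4 days, final pH measured, then supernatant assayed by reverse-phase HPLC at 262 nm against a linear standard curve.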

[11] = Solubility in polyethylene glycol 400 at 25 deg C; type: physicochemical; in short: as §3

SMILES	concentration at 6 h [1] [ng/g]	concentration at 12 h [2] [ng/g]	Kp at 6 h [3]	concentration at 6 h [4] [nM]	Kp at 12 h [5]	concentration at 12 h [6] [nM]	IC50 [7] [µM]	IC50 [8] [µM]	logD [9]	solubility [10] [µg/mL]	solubility [11] [mg/mL]
CC(C)CC[C@@]1(C)C(=O)C(C2=NS(=O)(=O)c3cc(NS(C)(=O)=O)ccc3N2)=C(O)c2ccccc21	3800	1430	17	445	20	135					
CC(C)(C)CC[C@]1(C)C(=O)C(C2=NS(=O)(=O)c3cc(NS(C)(=O)=O)ccc3N2)=C(O)c2ccccc21							0.444	0.518			
CC(C)(C)CC[C@@]1(C)C(=O)C(C2=NS(=O)(=O)c3cc(NS(C)(=O)=O)ccc3N2)=C(O)c2ccccc21	21800	4190	17	2240	20	320					
CS(=O)(=O)Nc1ccc2c(c1)S(=O)(=O)N=C(c1c([O-])c3ccccc3n(NC3CCC3)c1=O)N2.[Na+]									1.45	< 0.07	> 191.8
